Assay results pooled from the literature.
Protocols differ between the studies behind these lines.
PIK3CA C420R: Phosphatidylinositol 4,5-bisphosphate 3-kinase catalytic subunit alpha isoform (PIK3CA, Homo sapiens, UniProt P42336, C420R)
PIK3CA: Phosphatidylinositol 4,5-bisphosphate 3-kinase catalytic subunit alpha isoform (PIK3CA, Homo sapiens, UniProt P42336)
PIK3CA I800L: Phosphatidylinositol 4,5-bisphosphate 3-kinase catalytic subunit alpha isoform (PIK3CA, Homo sapiens, UniProt P42336, I800L)
PIK3CA M1043I: Phosphatidylinositol 4,5-bisphosphate 3-kinase catalytic subunit alpha isoform (PIK3CA, Homo sapiens, UniProt P42336, M1043I)
PIK3CA E545A: Phosphatidylinositol 4,5-bisphosphate 3-kinase catalytic subunit alpha isoform (PIK3CA, Homo sapiens, UniProt P42336, E545A)
PIK3CA E542K: Phosphatidylinositol 4,5-bisphosphate 3-kinase catalytic subunit alpha isoform (PIK3CA, Homo sapiens, UniProt P42336, E542K)
PIK3CA H1047L: Phosphatidylinositol 4,5-bisphosphate 3-kinase catalytic subunit alpha isoform (PIK3CA, Homo sapiens, UniProt P42336, H1047L)

| SMILES | target | assay | setting | remaining binding [%] |
| --- | --- | --- | --- | --- |
| Cc1cc(NC(=O)c2cccc(S(F)(F)(F)(F)F)c2)cc(-n2ccn3nc(-c4cccnc4)cc23)c1 | PIK3CA C420R | cell-free assay, competition with immobilised ligand | 1 µM | 97.1 |
| CN(C)c1ncc(F)c(-c2cnn3ncccc23)n1 | PIK3CA | binding | 1 µM | 77 |
| O=C(Nc1cccnn1)N1CC(C/C=C/c2cncc(Oc3ccc(C(F)(F)F)cn3)n2)C1 | PIK3CA I800L | cell-free assay, competition with immobilised ligand | 1 µM | 91 |
| F[C@@H]1CCN(c2nccc(-c3cnn4ncccc34)n2)C1 | PIK3CA M1043I | binding | 1 µM | 100 |
| Nc1ncc2c(n1)-c1c([nH]c3ccc(C#CC4CC4)cc13)CCCC2 | PIK3CA M1043I | binding, competition with immobilised ligand | 1 µM | 62 |
| CN(C)c1nccc(-c2cnn3ncccc23)n1 | PIK3CA | binding | 1 µM | 97 |
| COc1cnc(Nc2cccc(S(N)(=O)=O)c2)nc1N1CCN(c2ccccc2)CC1 | PIK3CA E545A | binding, competition with immobilised ligand | 1 µM | 100 |
| O=C(NS(=O)(=O)c1ccc(NCC2CCOCC2)c([N+](=O)[O-])c1)c1ccc(N2CCN(Cc3ccc(C(F)(F)F)cc3-c3ccc(Cl)cc3)CC2)cc1Oc1cnc2[nH]ccc2c1 | PIK3CA | cell-free assay, competition with immobilised ligand | 1 µM | 69 |
| O=C(c1ccc(Nc2ncc(Cl)c(-c3ccc(Cl)s3)n2)cc1)N1CCC(N2CCCC2)CC1 | PIK3CA E545A | binding, competition with immobilised ligand | 1 µM | 100 |
| COc1ncc2cc3ccccc3nc2c1C#N | PIK3CA M1043I | cell-free assay, competition with immobilised ligand | 5 µM | 100 |
| c1cnn2ncc(-c3ccnc(N4CCC45COC5)n3)c2c1 | PIK3CA | binding | 1 µM | 79 |
| O=c1nc(-c2ccccn2)sc2ccccc12 | PIK3CA E542K | cell-free assay, competition with immobilised ligand | 1 µM | 89 |
| O=C(NCC1CCOCC1)c1n[nH]cc1NC(=O)c1c(F)cccc1F | PIK3CA C420R | binding, competition with immobilised ligand | 1 µM | 100 |
| C=CC(=O)N1CCC(C(=O)NCC(=O)N2CCN(c3nc(-c4cnc(N)nc4C(F)F)nc(N4CCOCC4)n3)CC2)CC1 | PIK3CA I800L | binding, competition with immobilised ligand | 1 µM | 0 |
| C[C@@H](c1ccc(-n2cnc3c(N)ncnc32)cc1)N1CCc2nn(C)c(Cc3ccccc3)c2C1=O | PIK3CA E545A | binding, competition with immobilised ligand | 0.1 µM | 100 |
| CO[C@@H](C)c1c(Nc2ccc([C@@H](N(C)C(=O)C3CCS(=O)(=O)CC3)C(F)(F)F)cc2)cnc2cc(Cl)nn12 | PIK3CA H1047L | cell-free assay, competition with immobilised ligand | 1 µM | 98 |
| O=C(c1ccc(Nc2nccc(-c3cc4ccccc4s3)n2)cc1)N1CCC(N2CCCC2)CC1 | PIK3CA E542K | binding, competition with immobilised ligand | 1 µM | 99 |
| COc1cc(-c2cn(C3CCc4ccccc4N(CC(F)(F)F)C3=O)nn2)ccc1-n1ccc(C)n1 (stereo not drawn) | PIK3CA E542K | cell-free assay, competition with immobilised ligand | 1 µM | 82 |
| N[C@H]1CCN(c2nccc(-c3cnn4ncccc34)n2)C1 | PIK3CA | binding | 1 µM | 100 |
| c1cncc(-c2cccc(Nc3nccc(NC4CCCCC4)n3)c2)c1 | PIK3CA I800L | binding, competition with immobilised ligand | 10 µM | 77 |
| Cc1cnn2ncc(-c3ccnc(N(C)C)n3)c2c1 | PIK3CA E542K | binding | 1 µM | 79 |
| Nc1cnc(N2CCc3cc(S(=O)(=O)Nc4c(F)cc(Cl)cc4F)cc(N4CCCC4=O)c32)nc1 | PIK3CA H1047L | cell-free assay, competition with immobilised ligand | 1 µM | 60 |
| CNC(=O)[C@@H]1CC[C@@H](n2c(-c3ccc4cnccc4c3)nc3ccc(C(=O)NCc4cccc(C(N)=O)c4)cc32)C1 | Phosphatidylinositol 4,5-bisphosphate 3-kinase catalytic subunit alpha isoform (PIK3CA, Homo sapiens, UniProt P42336, Q546K) | binding, competition with immobilised ligand | 1 µM | 100 |
| CN(C)c1nccc(-c2cnc3ncccn23)n1 | PIK3CA C420R | binding | 1 µM | 58 |
